Published values gathered from unrelated publications.
Protocols differ between the studies behind these lines.
Organism: Escherichia coli
Effect on: microbial killing

CO[C@H]1O[C@H](COC(c2ccccc2)(c2ccccc2)c2ccccc2)[C@@H](OC(=O)c2ccc(C(C)(C)C)cc2)[C@H](OC(=O)c2ccc(C(C)(C)C)cc2)[C@H]1OC(=O)c1ccc(C(C)(C)C)cc1
MBC (broth dilution): 16 µg/mL

CNC1=C([N+](=O)[O-])C2(C(=O)Nc3ccccc32)C2=C(O1)C(=O)c1ccccc1C2=O (stereo not drawn)
MBC (ATCC25922): ≤ 500 µg/mL

CN[C@H](CC(C)C)C(=O)N[C@H]1C(=O)N[C@@H](CC(N)=O)C(=O)N[C@H]2C(=O)N[C@H]3C(=O)N[C@H](C(=O)N[C@H](C(=O)O)c4cc(O)cc(O)c4-c4cc3ccc4O)[C@H](O)c3ccc(c(Cl)c3)Oc3cc2cc(c3O[C@@H]2O[C@H](CO)[C@@H](O)[C@H](O)[C@H]2O[C@H]2C[C@](C)(N)[C@H](O)[C@H](C)O2)Oc2ccc(cc2Cl)[C@H]1O
MBC (broth dilution; ATCC 8739, ATCC8739): > 128 µM

COc1c(C)c(OC)c(C(=O)/C=C/c2ccccc2)c(OC)c1C
MBC (broth dilution; ATCC25922): > 5000 µg/mL

N#CC(=Cc1cn(-c2ccccc2)nc1-c1ccccc1)C1=NC(=O)CS1
MBC (broth dilution): 0.25 µg/mL

CCn1cc(C(=O)O)c(=O)c2cc(F)c(N3CCNCC3)cc21
MBC (broth dilution; ATCC 8739, ATCC8739): 1 µM

O=C(O)c1cn(C2CC2)c2cc(N3CCNCC3)c(F)cc2c1=O
MBC (broth dilution): 0.25 µg/mL

COc1c(C)c(OC(=O)c2ccccc2)c(C)c(O)c1C(=O)/C=C/c1ccccc1
MBC (broth dilution; ATCC25922): > 5000 µg/mL

O=c1[nH]cc(F)c(=O)[nH]1
MBC (broth dilution; 48 h): > 32 µg/mL

N#CC(=Cc1ccccc1O)C1=NC(=O)C(=Cc2cn(-c3ccccc3)nc2-c2ccccc2)S1
MBC (broth dilution): 0.5 µg/mL

COc1cc(Cc2cnc(N)nc2N)cc(OC)c1OC
MBC (broth dilution; 48 h): > 32 µg/mL

COc1c(C)c(OC(=O)c2ccc(C)cc2)c(C)c(O)c1C(=O)/C=C/c1ccccc1
MBC (broth dilution; ATCC25922): > 5000 µg/mL
